Consider one compound from ChEMBL document CHEMBL1255347, “Multiclonal outbreak of Klebsiella pneumoniae producing extended-spectrum beta-lactamase CTX-M-2 and novel variant CTX-M-59 in a neonatal intensive care unit in Brazil” (2008).

Values after ≈ are worked out from the molar mass of the structure shown.

The first assay deals with Klebsiella pneumoniae. The experiment in a line: Antimicrobial activity against CTX-M-2 and TEM-1 producing Klebsiella pneumoniae transconjugants/transformants with PFGE pulsotype H by Etest. Type of assay: functional.
Conditions: not given
An outline of the steps: (§1)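 The recipient was E. coli XL1-Blue Rifr NAr. Plasmids moved by broth mating, with transconjugants selected on LB agar containing ampicillin, rifampin and nalidixic acid, each at 50 μg/ml. Where mating failed, alkaline-lysis plasmid extracts were electroporated and selected on ampicillin 50 μg/ml. β-lactam MICs were read by Etest, with and without clavulanic acid.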
As usually defined, the MIC is the smallest concentration in the dilution series that meets the test's criterion for growth inhibition. Read a low MIC as inhibition by little substance. As for `C[C@H]1[C@H](NC(=O)/C(=N\OC(C)(C)C(=O)O)c2csc(N)n2)C(=O)N1S(=O)(=O)O` [AZTREONAM], the MIC is over 256 µg/mL.

For another assay, the system named is Klebsiella pneumoniae. The experiment in a line: Antimicrobial activity against CTX-M-2 producing Klebsiella pneumoniae with PFGE pulsotype A by Etest. Type of assay: functional.
Conditions: not given
An outline of the steps:
(§2)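 Clinical K. pneumoniae isolates from a neonatal ICU outbreak near São Paulo were typed by XbaI PFGE using Tenover criteria. Cultures were grown in LB broth at 37°C. Etest MICs followed the manufacturer's instructions, with cefotaxime and ceftazidime each tested with and without clavulanic acid.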
Compound `C[C@H]1[C@H](NC(=O)/C(=N\OC(C)(C)C(=O)O)c2csc(N)n2)C(=O)N1S(=O)(=O)O` [AZTREONAM] gave an MIC of 24 µg/mL (≈ 55.1 µM).

The next assay deals with Klebsiella pneumoniae. Put plainly: Antimicrobial activity against CTX-M-59 and TEM-1 producing Klebsiella pneumoniae transconjugants/transformants with PFGE pulsotype E by Etest. It is filed as functional.
Conditions: not given
An outline of the steps:
as §1
Compound `C[C@H]1[C@H](NC(=O)/C(=N\OC(C)(C)C(=O)O)c2csc(N)n2)C(=O)N1S(=O)(=O)O` [AZTREONAM] returned an MIC of 48 µg/mL (≈ 110 µM).

The test system of the next assay is Klebsiella pneumoniae. Put plainly: Antimicrobial activity against CTX-M-59 producing Klebsiella pneumoniae with PFGE pulsotype C by Etest. Type of assay: functional.
Conditions: not given
For the compound `C[C@H]1[C@H](NC(=O)/C(=N\OC(C)(C)C(=O)O)c2csc(N)n2)C(=O)N1S(=O)(=O)O` [AZTREONAM], the MIC is 32 µg/mL (≈ 73.5 µM).

In the next assay the test system is Klebsiella pneumoniae. The experiment in a line: Antimicrobial activity against CTX-M-2 producing Klebsiella pneumoniae with PFGE pulsotype J by Etest. It is filed as functional.
Conditions: not given
`C[C@H]1[C@H](NC(=O)/C(=N\OC(C)(C)C(=O)O)c2csc(N)n2)C(=O)N1S(=O)(=O)O` [AZTREONAM] came in with an MIC of 128 µg/mL (≈ 294 µM).

The subject of another assay is Klebsiella pneumoniae. The experiment in a line: Antimicrobial activity against CTX-M-2 and TEM-1 producing Klebsiella pneumoniae transconjugants/transformants with PFGE pulsotype F by Etest. It is filed as functional.
Conditions: not given
An outline of the steps:
as §1
Consider `C[C@H]1[C@H](NC(=O)/C(=N\OC(C)(C)C(=O)O)c2csc(N)n2)C(=O)N1S(=O)(=O)O` [AZTREONAM], for which the MIC is over 256 µg/mL.

For the next assay, the system named is Escherichia coli. The experiment in a line: Antimicrobial activity against Escherichia coli str. K-12 substr. DH10B harboring plasmid CTX-M-2. Particulars: K-12 DH10B. Type of assay: functional. An outline of the steps: (§3)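 blaCTX-M PCR products were cut with XbaI/BamHI and cloned into pBC-SK(−), then electroporated into E. coli DH10B. Transformants were selected on LB agar with ampicillin 50 μg/ml and chloramphenicol 30 μg/ml, and sequences were confirmed. These clones were used for β-lactam MICs, with and without clavulanic acid.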
`C[C@H]1[C@H](NC(=O)/C(=N\OC(C)(C)C(=O)O)c2csc(N)n2)C(=O)N1S(=O)(=O)O` [AZTREONAM]: the MIC was 12 µg/mL (≈ 27.6 µM).

Another assay has as its system Klebsiella pneumoniae. Put plainly: Antimicrobial activity against CTX-M-2 and TEM-1 producing Klebsiella pneumoniae transconjugants/transformants with PFGE pulsotype B by Etest. Type of assay: functional.
Conditions: not given
An outline of the steps:
as §1
`C[C@H]1[C@H](NC(=O)/C(=N\OC(C)(C)C(=O)O)c2csc(N)n2)C(=O)N1S(=O)(=O)O` [AZTREONAM] had a minimal inhibitory concentration (MIC) of 256 µg/mL (≈ 588 µM).

The next assay deals with Klebsiella pneumoniae. Put plainly: Antimicrobial activity against SHV-5 producing Klebsiella pneumoniae with PFGE pulsotype D by Etest. Type of assay: functional.
Conditions: not given
An outline of the steps:
as §2
Compound `C[C@H]1[C@H](NC(=O)/C(=N\OC(C)(C)C(=O)O)c2csc(N)n2)C(=O)N1S(=O)(=O)O` [AZTREONAM] yielded a minimal inhibitory concentration (MIC) of 256 µg/mL (≈ 588 µM).

The test system of the next assay is Escherichia coli. Put plainly: Antimicrobial activity against Escherichia coli str. K-12 substr. DH10B harboring plasmid CTX-M-59. It is filed as functional. Particulars: K-12 DH10B. An outline of the steps:
as §3
`C[C@H]1[C@H](NC(=O)/C(=N\OC(C)(C)C(=O)O)c2csc(N)n2)C(=O)N1S(=O)(=O)O` [AZTREONAM]: inhibition of growth (MIC) required 12 µg/mL (≈ 27.6 µM).

For another assay, the system named is Klebsiella pneumoniae. The experiment in a line: Antimicrobial activity against CTX-M-2 and TEM-1 producing Klebsiella pneumoniae transconjugants/transformants with PFGE pulsotype J by Etest. It is filed as functional.
Conditions: not given
An outline of the steps:
as §1
Turning to `C[C@H]1[C@H](NC(=O)/C(=N\OC(C)(C)C(=O)O)c2csc(N)n2)C(=O)N1S(=O)(=O)O` [AZTREONAM], the MIC was over 256 µg/mL.

The next assay has as its system Klebsiella pneumoniae. Put plainly: Antimicrobial activity against CTX-M-2 producing Klebsiella pneumoniae with PFGE pulsotype B by Etest.
Conditions: not given
Type of assay: functional. An outline of the steps:
as §2
Take `C[C@H]1[C@H](NC(=O)/C(=N\OC(C)(C)C(=O)O)c2csc(N)n2)C(=O)N1S(=O)(=O)O` [AZTREONAM]: the MIC came out at 48 µg/mL (≈ 110 µM).

A further assay relates to Klebsiella pneumoniae. Put plainly: Antimicrobial activity against CTX-M-59 producing Klebsiella pneumoniae with PFGE pulsotype E by Etest. Type of assay: functional.
Conditions: not given
In turn, `C[C@H]1[C@H](NC(=O)/C(=N\OC(C)(C)C(=O)O)c2csc(N)n2)C(=O)N1S(=O)(=O)O` [AZTREONAM] came in with an MIC of 32 µg/mL (≈ 73.5 µM).

For a further assay, the system named is Klebsiella pneumoniae. The experiment in a line: Antimicrobial activity against CTX-M-2 producing Klebsiella pneumoniae with PFGE pulsotype H by Etest. Type of assay: functional.
Conditions: not given
An outline of the steps: as §2
On to `C[C@H]1[C@H](NC(=O)/C(=N\OC(C)(C)C(=O)O)c2csc(N)n2)C(=O)N1S(=O)(=O)O` [AZTREONAM], for which the MIC was 48 µg/mL (≈ 110 µM).

In a further assay the test system is Klebsiella pneumoniae. Put plainly: Antimicrobial activity against CTX-M-59 producing Klebsiella pneumoniae with PFGE pulsotype G by Etest.
Conditions: not given
It is filed as functional. An outline of the steps: as §2
`C[C@H]1[C@H](NC(=O)/C(=N\OC(C)(C)C(=O)O)c2csc(N)n2)C(=O)N1S(=O)(=O)O` [AZTREONAM]: inhibition of growth (MIC) required 64 µg/mL (≈ 147 µM).

In a further assay the test system is Klebsiella pneumoniae. The experiment in a line: Antimicrobial activity against CTX-M-2 producing Klebsiella pneumoniae with PFGE pulsotype F by Etest. It is filed as functional.
Conditions: not given
`C[C@H]1[C@H](NC(=O)/C(=N\OC(C)(C)C(=O)O)c2csc(N)n2)C(=O)N1S(=O)(=O)O` [AZTREONAM]: inhibition of growth (MIC) required 256 µg/mL (≈ 588 µM).

Another assay deals with Klebsiella pneumoniae. Put plainly: Antimicrobial activity against CTX-M-2 and TEM-1 producing Klebsiella pneumoniae transconjugants/transformants with PFGE pulsotype I by Etest. Type of assay: functional.
Conditions: not given
An outline of the steps: as §1
In the case of `C[C@H]1[C@H](NC(=O)/C(=N\OC(C)(C)C(=O)O)c2csc(N)n2)C(=O)N1S(=O)(=O)O` [AZTREONAM], the minimal inhibitory concentration (MIC) was over 256 µg/mL.

The test system of a further assay is Klebsiella pneumoniae. The experiment in a line: Antimicrobial activity against SHV-5 producing Klebsiella pneumoniae transconjugants/transformants with PFGE pulsotype D by Etest. Type of assay: functional.
Conditions: not given
An outline of the steps: as §1
`C[C@H]1[C@H](NC(=O)/C(=N\OC(C)(C)C(=O)O)c2csc(N)n2)C(=O)N1S(=O)(=O)O` [AZTREONAM] gave an MIC of over 256 µg/mL.

In the next assay the test system is Klebsiella pneumoniae. The experiment in a line: Antimicrobial activity against CTX-M-59 and TEM-1 producing Klebsiella pneumoniae transconjugants/transformants with PFGE pulsotype G by Etest.
Conditions: not given
Type of assay: functional. An outline of the steps: as §1
In turn, `C[C@H]1[C@H](NC(=O)/C(=N\OC(C)(C)C(=O)O)c2csc(N)n2)C(=O)N1S(=O)(=O)O` [AZTREONAM] yielded an MIC of over 256 µg/mL.

The test system of a further assay is Klebsiella pneumoniae. The experiment in a line: Antimicrobial activity against CTX-M-59 and TEM-1 producing Klebsiella pneumoniae transconjugants/transformants with PFGE pulsotype C by Etest. Type of assay: functional.
Conditions: not given
An outline of the steps: as §1
`C[C@H]1[C@H](NC(=O)/C(=N\OC(C)(C)C(=O)O)c2csc(N)n2)C(=O)N1S(=O)(=O)O` [AZTREONAM] showed an MIC of over 256 µg/mL.

The subject of a further assay is Klebsiella pneumoniae. Put plainly: Antimicrobial activity against CTX-M-2 and TEM-1 producing Klebsiella pneumoniae transconjugants/transformants with PFGE pulsotype A by Etest. It is filed as functional.
Conditions: not given
An outline of the steps: as §1
On to `C[C@H]1[C@H](NC(=O)/C(=N\OC(C)(C)C(=O)O)c2csc(N)n2)C(=O)N1S(=O)(=O)O` [AZTREONAM], for which the minimum inhibitory concentration (MIC) is over 256 µg/mL.

The subject of a further assay is Klebsiella pneumoniae. Put plainly: Antimicrobial activity against CTX-M-2 producing Klebsiella pneumoniae with PFGE pulsotype I by Etest. Type of assay: functional.
Conditions: not given
`C[C@H]1[C@H](NC(=O)/C(=N\OC(C)(C)C(=O)O)c2csc(N)n2)C(=O)N1S(=O)(=O)O` [AZTREONAM] had an MIC of 24 µg/mL (≈ 55.1 µM).
